Data taken from article PMC9099118 (Clinical and Translational Science, 2022).

Experiment: Phase I plasma pharmacokinetics after single
Type: in vivo, human
Conditions: for Cmax: plasma; for T max: median; for AR (Cmin): Cmin Day 14/Cmin Day 1, mean; for Cmax, Day 1 / Cmin, Day 1: first dose; for AUCtau, Day14 / Cmax, Day 14 / Cmin, Day 14: steady-state
Outline: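 Randomized, placebo-controlled, blinded study in healthy adults aged 18–65. Part A gave single inhaled doses of 0.15–15 mg; Part B gave 1, 3 or 10 mg q.d. or 15 mg b.i.d. for 14 days via a capsule dry-powder inhaler, each dose over 15 (±5) min. Serial plasma samples were taken from pre-dose to Day 15 (Part A) or Day 42 (Part B). Drug was assayed by HPLC-MS/MS (LLOQ 10 pg/mL). Accumulation ratio = Cmin Day 14/Cmin Day 1.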

[1] = Part A SAD, range across dose levels

Structure (SMILES): CN(CCC#N)C1CCN(C(=O)Cn2cc(NC(=O)c3cnn4cccnc34)c(-c3cc(Cl)ccc3OC(F)F)n2)CC1 [GDC‐0214]
- Cmax (Part A SAD, 0.15 mg single inhaled dose, mean): 0.0702 ng/mL
- T max (Part A SAD, 0.15 mg): 0.283 h
- Cmax (Part A SAD, 0.5 mg single inhaled dose, mean): 0.301 ng/mL
- AUCinf (Part A SAD, 0.5 mg, mean): 2.458 ng·h/mL
- CL/F (Part A SAD, 0.5 mg, mean): 227 L/h
- T 1/2 (Part A SAD, 0.5 mg, mean): 37.3 h
- Vz/F (Part A SAD, 0.5 mg, mean): 12264 L
- T max (Part A SAD, 0.5 mg): 0.267 h
- Cmax (Part A SAD, 1.5 mg single inhaled dose, mean): 0.763 ng/mL
- AUCinf (Part A SAD, 1.5 mg, mean): 7.32 ng·h/mL
- CL/F (Part A SAD, 1.5 mg, mean): 220 L/h
- T 1/2 (Part A SAD, 1.5 mg, mean): 38.7 h
- Vz/F (Part A SAD, 1.5 mg, mean): 12620 L
- T max (Part A SAD, 1.5 mg): 0.517 h
- Cmax (Part A SAD, 5 mg single inhaled dose, mean): 2.883 ng/mL
- AUCinf (Part A SAD, 5 mg, mean): 34.727 ng·h/mL
- CL/F (Part A SAD, 5 mg, mean): 149 L/h
- T 1/2 (Part A SAD, 5 mg, mean): 36.5 h
- Vz/F (Part A SAD, 5 mg, mean): 7744 L
- T max (Part A SAD, 5 mg): 0.458 h
- Cmax (Part A SAD, 15 mg single inhaled dose, mean): 7.27 ng/mL
- AUCinf (Part A SAD, 15 mg, mean): 96.038 ng·h/mL
- CL/F (Part A SAD, 15 mg, mean): 158 L/h
- T 1/2 (Part A SAD, 15 mg, mean): 39.7 h
- Vz/F (Part A SAD, 15 mg, mean): 9116 L
- T max (Part A SAD, 15 mg): 0.500 h
- dose proportionality of mean Cmax and AUC0-inf (Part A SAD, across cohorts): approximately dose‐proportional
- mean CL/F [1]: 149 to 227 L/h
- mean apparent volume of distribution (Vz/F) [1]: 7740–12,600 L
- t 1/2 (Part B MAD, 1 mg q.d. for 14 days, mean): 38.5 h
- AR (Cmin) (Part B MAD, 1 mg q.d.): 3.0
- Cmax, Day 1 (Part B MAD, 1 mg q.d., mean): 0.581 ng/mL
- Cmin, Day 1 (Part B MAD, 1 mg q.d., mean): 0.0594 ng/mL
- AUCtau, Day1 (Part B MAD, 1 mg q.d., mean): 2910 pg·h/mL
- AUCtau, Day14 (Part B MAD, 1 mg q.d., mean): 5969 pg·h/mL
- Cmax, Day 14 (Part B MAD, 1 mg q.d., mean): 810 pg/mL
- Cmin, Day 14 (Part B MAD, 1 mg q.d., mean): 0.167 ng/mL
- t 1/2 (Part B MAD, 3 mg q.d. for 14 days, mean (N 5)): 32.0 h
- AR (Cmin) (Part B MAD, 3 mg q.d.): 2.79
- Cmax, Day 1 (Part B MAD, 3 mg q.d., mean): 1.51 ng/mL
- Cmin, Day 1 (Part B MAD, 3 mg q.d., mean): 0.164 ng/mL
- AUCtau, Day1 (Part B MAD, 3 mg q.d., mean): 8080 pg·h/mL
- AUCtau, Day14 (Part B MAD, 3 mg q.d., mean): 15,794 pg.h/mL
- Cmax, Day 14 (Part B MAD, 3 mg q.d., mean): 2115 pg/mL
- Cmin, Day 14 (Part B MAD, 3 mg q.d., mean): 0.45 ng/mL
- t 1/2 (Part B MAD, 10 mg q.d. for 14 days, mean): 40.8 h
- AR (Cmin) (Part B MAD, 10 mg q.d.): 3.47
- Cmax, Day 1 (Part B MAD, 10 mg q.d., mean): 3.77 ng/mL
- Cmin, Day 1 (Part B MAD, 10 mg q.d., mean): 0.517 ng/mL
- AUCtau, Day1 (Part B MAD, 10 mg q.d., mean): 21,300 pg.h/mL
- AUCtau, Day14 (Part B MAD, 10 mg q.d., mean): 52,824 pg.h/mL
- Cmax, Day 14 (Part B MAD, 10 mg q.d., mean): 5982 pg/mL
- Cmin, Day 14 (Part B MAD, 10 mg q.d., mean): 1.78 ng/mL
- t 1/2 (Part B MAD, 15 mg b.i.d. for 14 days, mean): 56.9 h
- AR (Cmin) (Part B MAD, 15 mg b.i.d.): 2.49
- Cmax, Day 1 (Part B MAD, 15 mg b.i.d., mean): 6.08 ng/mL
- Cmin, Day 1 (Part B MAD, 15 mg b.i.d., mean): 2.09 ng/mL
- AUCtau, Day1 (Part B MAD, 15 mg b.i.d., mean): 39,500 pg.h/mL
- AUCtau, Day14 (Part B MAD, 15 mg b.i.d., mean): 79,907 pg.h/mL
- Cmax, Day 14 (Part B MAD, 15 mg b.i.d., mean): 12,423 pg/mL
- Cmin, Day 14 (Part B MAD, 15 mg b.i.d., mean): 5.26 ng/mL
- dose proportionality of Cmax and AUCtau (Part B MAD, across the three q.d. cohorts): approximately dose‐proportional
- steady-state concentrations achieved by (Part B MAD, q.d. or b.i.d. dosing): ≤ 6 days
- time of peak plasma concentrations post-dose (after inhalation, across cohorts): 15 to 30 min
